CAL PDZ FP-1: human CAL PDZ-peptide interaction inhibition; AID 504414; purified CAL PDZ, TMR-peptide fluorescence polarization, 1 h; actives 0.02% (n = 330,000); Q9HD26; inhibition, % at 20 µM;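 active = highest replicate inhibition of at least 40%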;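 also: plate controls were DMSO neutral control wells for no effect and unlabeled competitor peptide control wells for full effect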
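System: tagged CAL PDZ domain. Schedule: 1 h room-temperature incubation prior to read. Signal: fluorescence polarization (mP). Measure: percent inhibition from loss of millipolarization.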
CAL PDZ FP-2: CAL PDZ (human) peptide binding inhibition; purified CAL PDZ, TMR-peptide fluorescence polarization, 1 h; inhibition, % at 24.9 µM; actives 0.92% (n = 300,000); AID 602252;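 active = mean inhibition of at least 30% with at least half of replicates also reaching 30%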;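 also: 0% = DMSO neutral control and 100% = excess unlabeled competitor peptide PRC23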
SR-BI HDL uptake: inhibitors of mouse SR-BI mediated HDL lipid uptake; Q61009; ldlA[mSR-BI] CHO cells, DiI-HDL uptake fluorescence, 3 h; inhibition, % at 12.5 µM; actives 0.96% (n = 320,000); AID 488896;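 active = mean replicate inhibition of at least 70% and a set share of replicates each scoring 70 or more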;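 also: 0% = median of neutral control wells and 100% = median of positive control wells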
Target sequence (Q61009 whole entry, looked up): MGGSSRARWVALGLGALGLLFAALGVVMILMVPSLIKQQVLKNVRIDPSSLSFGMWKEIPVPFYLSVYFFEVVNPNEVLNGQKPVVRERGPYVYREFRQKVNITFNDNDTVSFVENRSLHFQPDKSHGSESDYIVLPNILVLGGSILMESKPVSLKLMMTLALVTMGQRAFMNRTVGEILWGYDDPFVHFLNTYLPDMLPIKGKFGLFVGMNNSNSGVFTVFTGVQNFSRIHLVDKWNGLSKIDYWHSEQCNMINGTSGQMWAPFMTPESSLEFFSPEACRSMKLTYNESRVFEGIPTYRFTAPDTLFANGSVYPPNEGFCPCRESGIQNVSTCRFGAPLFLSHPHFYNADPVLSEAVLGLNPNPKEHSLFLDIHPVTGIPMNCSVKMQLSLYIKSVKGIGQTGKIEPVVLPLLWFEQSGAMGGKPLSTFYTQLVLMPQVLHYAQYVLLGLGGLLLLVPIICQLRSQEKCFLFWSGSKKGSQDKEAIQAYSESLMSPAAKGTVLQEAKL
SR-BI DiI-HDL act: activators of SR-BI mediated HDL lipid uptake. CHO ldlA[mSR-BI] cells, DiI-HDL uptake fluorescence, 3 h; 100 = double the neutral-control signal. activation, % at 12.5 µM. actives 0.096% (n = 320,000);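 active = mean replicate activation of at least 60% and every replicate at or above 60%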;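 also: 0% = median plate neutral-control signal and 100% = twice that signal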
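Material: SR-BI-overexpressing, LDLR-lacking CHO cells | Dosing: Single compound concentration, delivered by pin transfer | Probe or stimulus: Labelled HDL, 10 µg/mL | Signal: Bottom-read cell fluorescence after medium removal, ex 550/em 595 nm | Schedule: 3 h, 37 °C | Evaluation: HDL uptake via cellular fluorescence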
miR-122 sensor: miR-122 inhibition in Huh7 cells. Huh7 miR-122 Renilla luciferase sensor, 48 h; neutral wells = 0, positive control = 100. activation (reporter increase), % at 12.5 µM. actives 0.3% (n = 340,000). AID 602342;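 active = mean replicate activation score at least 90 and every replicate individually at or above 90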;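 also: higher luciferase means less miR-122 activity so hits act as miR-122 inhibitors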
ARNT-TACC3 inh: disruptors of human ARNT/TACC3 interaction | Q9Y6A5 | actives 0.66% (n = 390,000) | AID 623870 | AlphaScreen His-ARNT PAS-B/GST-TACC3 binding, luminescence; TACC3 fragment carries E629A point mutation | inhibition, % at 9.99 µM;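 active = mean inhibition of replicates at least 50% and at least half of replicates each reaching 50%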;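 also: 0% = complete ARNT plus TACC3 wells and 100% = ARNT alone without TACC3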
Numbers without * were called inactive; [ ] = another dose, or the depositor's remark. In the library only some 2.1% were active in any assay of this set; here they are far more common.

Screening Cc1cc(Cn2nnc3ccccc32)c(O)c(C(C)(C)C)c1 returned CAL PDZ FP-1 -0.1, CAL PDZ FP-2 2.7, SR-BI HDL uptake 23.8, SR-BI DiI-HDL act -23.8, miR-122 sensor 133.6* and ARNT-TACC3 inh 9.7.
For CC(=O)N1[C@@H]2c3ccc(-c4ccc(F)cc4)c(=O)n3C[C@@H]2[C@@H](CO)[C@@H]1C(=O)N(C)C the results were miR-122 sensor -4.9[16.7 µM] and ARNT-TACC3 inh 31.0.
For Cc1cc(=O)oc2c1c(C)nn2-c1nn[nH]n1 the results were CAL PDZ FP-1 0.1, CAL PDZ FP-2 5.8, SR-BI HDL uptake -3.3, SR-BI DiI-HDL act 3.3, miR-122 sensor -7.3 and ARNT-TACC3 inh 63.5*.
For COc1ccc(OCC(=O)Nc2ccc(N3CCN(C(=O)c4ccccc4C)CC3)cc2)cc1 the results were CAL PDZ FP-1 -0.2, CAL PDZ FP-2 -1.7, SR-BI HDL uptake 77.1*, SR-BI DiI-HDL act -77.1, miR-122 sensor -9.7 and ARNT-TACC3 inh 21.4.
O=C(O)CCCC(=O)Nc1ccc(N2CCCC2)cc1 was read as CAL PDZ FP-2 92.6*, SR-BI HDL uptake -9.6, SR-BI DiI-HDL act 9.6, miR-122 sensor -7.6 and ARNT-TACC3 inh 17.1.
`COc1ccccc1N1CCN(Cc2cc(=O)c(OCC(=O)NC(C)C)co2)CC1` gave CAL PDZ FP-1 -0.9, CAL PDZ FP-2 -2.9, SR-BI HDL uptake -11.2, SR-BI DiI-HDL act 11.2, miR-122 sensor -7.2 and ARNT-TACC3 inh 0.7.
Screening CCN1C(=O)c2cccc3c(S(=O)(=O)Nc4ccccc4)ccc1c23 returned CAL PDZ FP-2 -3.1, SR-BI HDL uptake -2.3, SR-BI DiI-HDL act 2.3, miR-122 sensor 150.6* and ARNT-TACC3 inh -3.1.
For Oc1ccccc1C=NNc1nc2ccccc2s1 the results were CAL PDZ FP-1 -0.4, SR-BI HDL uptake 101.0*, SR-BI DiI-HDL act -101.0, miR-122 sensor 7.8 and ARNT-TACC3 inh 0.8.
`CCCCC/C=N/NC(=O)c1[nH]c2ccc([N+](=O)[O-])cc2c1C` gave CAL PDZ FP-1 0.7, CAL PDZ FP-2 -0.3, SR-BI HDL uptake 98.3*, SR-BI DiI-HDL act -98.3 and ARNT-TACC3 inh -7.1.
For CCN(CC)CCC(c1ccc(N(C)C)cc1)c1c(O)cc(OC)cc1OC (stereo not drawn) the results were CAL PDZ FP-1 -0.5, CAL PDZ FP-2 -0.1, SR-BI HDL uptake 1.2, SR-BI DiI-HDL act -1.2, miR-122 sensor -2.3 and ARNT-TACC3 inh 30.2*.
`Cc1cc(OCC(=O)Nc2ccc(N3CCCC3)cc2)cc(C)c1Cl` gave CAL PDZ FP-1 -1.1, CAL PDZ FP-2 1.5, SR-BI HDL uptake 87.4*, SR-BI DiI-HDL act -87.4, miR-122 sensor -4.5 and ARNT-TACC3 inh -2.8.
CCn1c(C)nc2cc(C(=O)N/N=C(\C)c3ccc(OC)cc3O)ccc21 was read as CAL PDZ FP-1 -2.4, CAL PDZ FP-2 -5.0, SR-BI HDL uptake 88.3*, SR-BI DiI-HDL act -88.3 and ARNT-TACC3 inh 1.4.
For O=C(C(=O)N1CCCc2ccccc21)c1cn(CC(=O)N2CCOCC2)c2ccccc12 the results were CAL PDZ FP-1 -0.2, CAL PDZ FP-2 5.4, miR-122 sensor -2.8 and ARNT-TACC3 inh -2.3.
`Cc1ccc(S(=O)(=O)Nc2ccc3c(c2)CC(=O)N([C@H](C)CO)C[C@@H](C)[C@@H](CN(C)Cc2ccc(C(=O)Nc4ccccc4N)cc2)O3)cc1` gave miR-122 sensor 20.0[16.7 µM] and ARNT-TACC3 inh 6.5.
`Cc1cccc(N2C(=O)CC(SC(=Nc3ccccc3)Nc3ccccc3)C2=O)c1` (stereo not drawn) gave CAL PDZ FP-1 0.0, CAL PDZ FP-2 -2.6, SR-BI HDL uptake 74.3*, SR-BI DiI-HDL act -74.3, miR-122 sensor 10.1 and ARNT-TACC3 inh 2.6.
C[C@@H]1CN([C@H](C)CO)C(=O)c2cc(N(C)C)ccc2O[C@@H](C)CCCCO[C@H]1CN(C)C(=O)Nc1ccc2c(c1)OCO2 was read as miR-122 sensor -6.9[16.7 µM].
For O=C1CSC(=S)N1N=Cc1ccc(Cl)cc1Cl the results were CAL PDZ FP-1 -0.4, CAL PDZ FP-2 -8.8, SR-BI HDL uptake -8.6, SR-BI DiI-HDL act 8.6 and ARNT-TACC3 inh 26.7.
`Cc1ccc(-c2ccc3c(c2)O[C@H](CN(C)C(=O)C2CCCCC2)[C@@H](C)CN([C@H](C)CO)S3(=O)=O)cc1` gave miR-122 sensor 6.9[16.7 µM].
`COc1ccc(S(=O)(=O)N(C)C[C@H]2Oc3cc(C#CC4CC4)ccc3S(=O)(=O)N([C@H](C)CO)C[C@H]2C)cc1` gave miR-122 sensor 134.5*[16.7 µM] and ARNT-TACC3 inh 0.1.
Screening COc1ccc(NC(=O)c2sc3nc(N4CCCC4)c4c(c3c2N)CC(C)(C)OC4)cc1 returned CAL PDZ FP-1 -0.5, CAL PDZ FP-2 0.1, SR-BI HDL uptake 72.6*, SR-BI DiI-HDL act -72.6 and ARNT-TACC3 inh 2.5.
Screening C[C@@H]1CCCCO[C@@H](CN(C)C(=O)Nc2ccc3c(c2)OCO3)[C@@H](C)CN([C@H](C)CO)C(=O)c2cc(NC(=O)CCCCCC(=O)Nc3ccccc3N)ccc2O1 returned miR-122 sensor 5.7[16.7 µM] and ARNT-TACC3 inh 13.1.
Cc1cc(C)cc(C(O)c2ncc(-c3ccccc3F)[nH]2)c1 (stereo not drawn) was read as miR-122 sensor 109.8*.
`CCCCC(=O)Nc1nc(C)c(-c2csc(Nc3ccccc3OC)n2)s1` gave CAL PDZ FP-1 0.3, CAL PDZ FP-2 -0.4, SR-BI HDL uptake 60.2, SR-BI DiI-HDL act -60.2, miR-122 sensor -2.8 and ARNT-TACC3 inh -2.9.
Screening COc1ccccc1NS(=O)(=O)c1ccc(C(=O)NCc2ccco2)cc1 returned CAL PDZ FP-1 0.3, CAL PDZ FP-2 2.8, SR-BI HDL uptake 6.7, SR-BI DiI-HDL act -6.7, miR-122 sensor 6.7 and ARNT-TACC3 inh -2.5.
For CN(C)S(=O)(=O)c1ccc(Cl)c(C(=O)OCC(=O)NC(=O)c2cccn2C)c1 the results were CAL PDZ FP-1 -2.1, CAL PDZ FP-2 -2.2, SR-BI HDL uptake 71.9*, SR-BI DiI-HDL act -71.9 and ARNT-TACC3 inh -4.5.
For O=C(NCc1ccccc1)c1cccc(COc2ccc3c(c2)CCC3)c1 the results were CAL PDZ FP-1 -0.5, CAL PDZ FP-2 -1.5, SR-BI HDL uptake -10.5, SR-BI DiI-HDL act 10.5 and ARNT-TACC3 inh -10.6.
Screening Cc1nc(SCC(=O)N2CCN(C(=O)c3ccco3)CC2)c2c(C)c(C)sc2n1 returned CAL PDZ FP-2 30.9*, SR-BI HDL uptake 12.7, SR-BI DiI-HDL act -12.7, miR-122 sensor -18.9 and ARNT-TACC3 inh -2.4.
`CCOc1ccc(C(=O)NNC(=O)CNC(=O)c2ccc(C)s2)cc1OC` gave CAL PDZ FP-1 -1.0, CAL PDZ FP-2 -2.1, SR-BI HDL uptake -12.6, SR-BI DiI-HDL act 12.6 and ARNT-TACC3 inh 3.3.

Screening results as filed in PubChem.
